Measurements taken from ChEMBL document CHEMBL1141193, “Design, synthesis, and biological evaluation of hybrid molecules containing alpha-methylene-gamma-butyrolactones and alpha-bromoacryloyl moieties” (J Med Chem, 2005).
The source made the active and inactive calls. No cut-off for these calls is given here.

Key:
Format in all cases: functional, cell-based
[1] = tested on: HL-60; test: DNA fragmentation in HL60 cells by ethidium bromide staining at 1 uM for 12 hrs; conditions: Homo sapiens
[2] = tested on: HL-60; test: PARP hydrolysis in HL60 cells by an immunoblot assay; conditions: Homo sapiens
Outline: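 HL-60 cell lysates, equal protein per lane, were run on SDS-PAGE and blotted with an anti-PARP monoclonal antibody to detect PARP cleavage. Etoposide was the positive control.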

[3] = tested on: HL-60; test: Cytochrome c release in HL60 cells by immunoblotting at 1 uM; conditions: Homo sapiens
Outline: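 HL-60 cells treated with 1 or 3 µM compound and harvested at 12 h. Cytosolic lysates were immunoblotted with anti-cytochrome c antibody, looking for the 15 kDa band. β-actin served as loading control.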

[4] = tested on: HL-60; test: Condensation of chromatin in HL60 cells at 1 uM for 12 hrs; conditions: Homo sapiens
Outline: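 HL-60 cells exposed to 1 µM compound for 12 h, then DNA stained with Hoechst 33258. Chromatin condensation and apoptotic bodies were examined by fluorescence microscopy. Apoptotic nuclei were counted quantitatively in triplicate, and the experiment was repeated once.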

[5] = tested on: L1210; test: In vitro antiproliferative activity against murine lymphocytic L1210 leukemia cell line; conditions: Mus musculus
Outline: (§1)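 Exponentially growing cells in RPMI 1640 with 10% FCS, 2 mM L-glutamine, […] and penicillin/streptomycin. Exposed to increasing drug concentrations, diluted from a 1 mg/mL DMSO stock. Cell number per mL was counted by Coulter counter after 48 h, using duplicate cultures per concentration and at least three repeats. IC50 = 50% growth inhibition versus untreated controls, reported as mean ± SE.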

[6] = tested on: K562; test: In vitro antiproliferative against human chronic myelogenous K562 cell line; outline: as §1
[7] = tested on: HL-60; test: In vitro antiproliferative activity against human HL60 myeloid leukemia cell line by MTT assay
[8] = tested on: PBMC; test: In vitro antiproliferative activity against human PBM cell line by MTT assay
Outline: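 PBMCs isolated from anticoagulant-treated blood of healthy human donors. Cells were cultured with or without compound for 24 h, and growth was read by MTT dye-reduction assay. IC50 taken from dose-response curves of at least two independent experiments, each in triplicate determinations, as mean ± SE.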

IC50 [5] [nM] | IC50 [6] [nM] | IC50 [7] [nM] | SMILES | Activity [1] | Activity [2] | Activity [3] | Activity [4] | IC50 [8] [nM]
50 | 80 | 110 | C=C(Br)C(=O)Nc1ccc2c(c1)cc(C(=O)NCCNC(=O)c1cc(OCC3(c4ccccc4)CC(=C)C(=O)O3)nn1C)n2C (configuration not stated) | Active | Active | Active | Active | 2520
290 | 380 | 360 | C=C(Br)C(=O)Nc1ccc2sc(C(=O)NCCNC(=O)c3cc(OCC4(c5ccc(-c6ccccc6)cc5)CC(=C)C(=O)O4)nn3C)cc2c1 (configuration not stated) | Active | Active | Active | Active | 8610
310 | 420 | 270 | C=C(Br)C(=O)Nc1ccc2oc(C(=O)NCCNC(=O)c3cc(OCC4(c5ccccc5)CC(=C)C(=O)O4)nn3C)cc2c1 (configuration not stated) | Active | Active | Active | Active | 5440
850 | 630 | – | C=C(Br)C(=O)Nc1ccc2[nH]c(C(=O)NCCNC(=O)c3cc(OCC4(c5ccccc5)CC(=C)C(=O)O4)nn3C)cc2c1 (configuration not stated) | – | – | – | – | –
> 10000 | > 10000 | – | C=C1CC(COc2cc(C(=O)O)n(C)n2)(c2ccccc2)OC1=O (configuration not stated) | – | – | – | – | –
2070 | 3370 | – | C=C(Br)C(=O)Nc1ccc2c(c1)cc(C(=O)O)n2C | – | – | – | – | –
> 10000 | > 10000 | – | C=C1CC(COc2cc(C(=O)O)n(C)n2)(c2ccc(-c3ccccc3)cc2)OC1=O (configuration not stated) | – | – | – | – | –
260 | 410 | 290 | C=C(Br)C(=O)Nc1ccc2sc(C(=O)NCCNC(=O)c3cc(OCC4(c5ccc(Cl)cc5)CC(=C)C(=O)O4)nn3C)cc2c1 (configuration not stated) | Active | Active | Active | Active | 6820
280 | 360 | – | C=C(Br)C(=O)Nc1ccc2c(c1)cc(C(=O)NCCNC(=O)c1cc(OCC3(c4ccc(-c5ccccc5)cc4)CC(=C)C(=O)O3)nn1C)n2C (configuration not stated) | – | – | – | – | –
> 10000 | > 10000 | – | C=C1CC(C)(COc2cc(C(=O)O)n(C)n2)OC1=O (configuration not stated) | – | – | – | – | –
270 | 410 | – | C=C(Br)C(=O)Nc1ccc2oc(C(=O)NCCNC(=O)c3cc(OCC4(c5ccc(-c6ccccc6)cc5)CC(=C)C(=O)O4)nn3C)cc2c1 (configuration not stated) | – | – | – | – | –
360 | 480 | – | C=C(Br)C(=O)Nc1ccc2[nH]c(C(=O)NCCNC(=O)c3cc(OCC4(c5ccc(-c6ccccc6)cc5)CC(=C)C(=O)O4)nn3C)cc2c1 (configuration not stated) | – | – | – | – | –
550 | 710 | – | C=C(Br)C(=O)Nc1ccc2oc(C(=O)NCCNC(=O)c3cc(OCC4(c5ccc(Cl)cc5)CC(=C)C(=O)O4)nn3C)cc2c1 (configuration not stated) | – | – | – | – | –
4500 | 5000 | – | C=C(Br)C(=O)Nc1ccc2sc(C(=O)O)cc2c1 | – | – | – | – | –
290 | 270 | – | C=C(Br)C(=O)Nc1ccc2sc(C(=O)NCCNC(=O)c3cc(OCC4(c5ccccc5)CC(=C)C(=O)O4)nn3C)cc2c1 (configuration not stated) | – | – | – | – | –
4300 | 5600 | – | C=C(Br)C(=O)Nc1ccc2[nH]c(C(=O)O)cc2c1 | – | – | – | – | –
2950 | 7250 | – | C=C(Br)C(=O)Nc1ccc2oc(C(=O)O)cc2c1 | – | – | – | – | –
840 | 1020 | – | C=C(Br)C(=O)Nc1ccc2sc(C(=O)NCCNC(=O)c3cc(OCC4(C)CC(=C)C(=O)O4)nn3C)cc2c1 (configuration not stated) | – | – | – | – | –
> 10000 | > 10000 | – | C=C1CC(COc2cc(C(=O)O)n(C)n2)(c2ccc(Cl)cc2)OC1=O (configuration not stated) | – | – | – | – | –
